Measurements taken from publication PMC10764114 (ACS Omega, 2023).
Like-named read-outs stand apart in the source and are kept apart here.

Key:
[1] = test system: U87-malignant glioma (ATCC-HTB-14); experiment: MTT assay, cytotoxicity against U87-malignant glioma cells; assay type: cell-based, human; settings: for IC50: read-out: IC50 (μM ± SEM U87); for viability at 10 µM / viability at 40 µM / viability at 80 µM / viability at 100 µM / viability at 150 µM: read-out: % cell viability U87
In short: (§1)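 Cells grown in DMEM (4.5 g/L glucose, 10% FBS, 1% penicillin/streptomycin) at 37 °C, 5% CO₂. Seeded at 1 × 10³ cells/well and left 24 h to adhere. Test compound added at 10, 40, 80, 100 or 150 μM for 48 h (text also states MTT added 24 h post-dosing). MTT in PBS added for 3 h, formazan dissolved in DMSO for 30 min, OD read at 550 nm, % viability calculated from absorbance.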

[2] = test system: human embryonic kidney HEK293 cell line; experiment: MTT assay, cytotoxicity against normal HEK293 cells; assay type: cell-based
In short: as §1

[3] = as above; assay type: cell-based, human; settings: human, HEK293 cells
In short: as §1

[4] = MTT assay, U87 malignant glioma cells, ± SEM

Compound | viability at 10 µM ([1]; Homo sapiens, Glioma cell) [%] | viability at 40 µM ([1]; Homo sapiens, Glioma cell) [%] | viability at 80 µM ([1]; Homo sapiens, Glioma cell) [%] | viability at 100 µM ([1]; Homo sapiens, Glioma cell) [%] | viability at 150 µM ([1]; Homo sapiens, Glioma cell) [%] | IC50 ([1]; Homo sapiens, Glioma cell) [µM] | viability at 48 h, 10 μM [3] [%] | viability at 48 h, 40 μM [3] [%] | viability at 48 h, 80 μM [3] [%] | viability at 48 h, 100 μM [3] [%] | viability at 48 h, 150 μM [3] [%] | further results
2-(4-Isobutyl phenyl)-N′-(4-(2-(2-(4-isopropylbenzylidene)hydrazinyl)-2-oxoethoxy)benzylidene)propanehydrazide [5s] |  |  |  |  |  |  |  |  |  |  |  | % cell viability U87 ([1]; concentration 10 (μM)): 145.03%; % cell viability U87 ([1]; concentration 40 (μM)): 93.13%; % cell viability U87 ([1]; concentration 80 (μM)): 92.16%; % cell viability U87 ([1]; concentration 100 (μM)): 78.36%; % cell viability U87 ([1]; concentration 150 (μM)): 69.18%; IC50 [1, 4]: 43.73 ± 0.11 µM; % cell viability HEK293 ([2]; concentration 10 (μM)): 58.72%; % cell viability HEK293 ([2]; concentration 40 (μM)): 58.38%; % cell viability HEK293 ([2]; concentration 80 (μM)): 51.45%; % cell viability HEK293 ([2]; concentration 100 (μM)): 49.00%; % cell viability HEK293 ([2]; concentration 150 (μM)): 39.29%
2-(4-Isobutyl phenyl)-N′-(4-(2-oxo-2-(2-(−3,4,5-trimethoxybenzylidene)hydrazinyl)ethoxy)benzylidene)propanehydrazide [5g] |  |  |  |  |  |  |  |  |  |  |  | % cell viability U87 ([1]; concentration 10 (μM)): 56.40%; % cell viability U87 ([1]; concentration 40 (μM)): 47.40%; % cell viability U87 ([1]; concentration 80 (μM)): 39.45%; % cell viability U87 ([1]; concentration 100 (μM)): 33.32%; % cell viability U87 ([1]; concentration 150 (μM)): 30.90%; IC50 [1, 4]: 39.94 ± 0.16 µM; % cell viability HEK293 ([2]; concentration 10 (μM)): 86.66%; % cell viability HEK293 ([2]; concentration 40 (μM)): 75.46%; % cell viability HEK293 ([2]; concentration 80 (μM)): 62.21%; % cell viability HEK293 ([2]; concentration 100 (μM)): 62.12%; % cell viability HEK293 ([2]; concentration 150 (μM)): 56.11%
CC(C)Cc1ccc(C(C)C(=O)NN=Cc2ccc(OCC(=O)NN=Cc3ccc(O)cc3O)cc2)cc1 (stereo not shown) [5e, N′-(4-(2-(2-(2,4-Dihydroxybenzylidene)hydrazinyl)-2-oxoethoxy)benzylidene)-2-(4-isobutylphenyl)propanehydrazide] | 43.4 | 41 | 39.9 | 28.5 | 27.5 | 5.75 ± 0.43 | 69.4 | 69.1 | 67.9 | 62.1 | 50.8 | cytotoxicity in noncancerous cells (HEK293) ([2]; compared with malignant glioma U87 cells, 10-150 μM): lower cytotoxicity
CC(C)Cc1ccc(C(C)C(=O)NN=Cc2ccc(OCC(=O)NN=Cc3ccc(Cl)cc3Cl)cc2)cc1 (stereo not shown) [5h, N′-(4-(2-(2-(2,4-Dichlorobenzylidene)hydrazinyl)-2-oxoethoxy)benzylidene)-2-(4-isobutylphenyl)propanehydrazide] | 50.2 | 50.1 | 48.8 | 46 | 43.6 | 120.1 ± 0.13 | 84.1 | 79.5 | 69.1 | 68.3 | 67.1 | 
CC(C)Cc1ccc(C(C)C(=O)NN=Cc2ccc(OCC(=O)NN=Cc3cc(Br)c(O)c(Br)c3)cc2)cc1 (stereo not shown) [5i, N′-(4-(2-(2-(3,5-Dibromo-4-hydroxybenzylidene)hydrazinyl)-2-oxoethoxy)benzylidene)-2-(4-isobutylphenyl)propanehydrazide] | 40.3 | 36.9 | 31.4 | 29.9 | 24.4 | 38.32 ± 0.1 | 67.6 | 57.4 | 55.7 | 49.9 | 43.8 | 
CC(C)Cc1ccc(C(C)C(=O)NN=Cc2ccc(OCC(=O)NN=Cc3ccc(Br)cc3F)cc2)cc1 (stereo not shown) [5j, N′-(4-(2-(2-(4-Bromo-2-fluorobenzylidene)hydrazinyl)-2-oxoethoxy)benzylidene)-2-(4-isobutylphenyl)propanehydrazide] | 187 | 128 | 94.2 | 93.1 | 78.6 | 43.71 ± 0.07 | 44.5 | 40.1 | 38.4 | 36.8 | 26.3 | 
COc1ccc(C=NNC(=O)COc2ccc(C=NNC(=O)C(C)c3ccc(CC(C)C)cc3)cc2)cc1OC (stereo not shown) [5l, N′-(4-(2-(2-(3,4-Dimethoxybenzylidene)hydrazinyl)-2-oxoethoxy)benzylidene)-2-(4-isobutylphenyl)propanehydrazide] | 97 | 88.4 | 84.9 | 84.2 | 79.7 | 72.83 ± 0.06 | 30.5 | 28.1 | 25.9 | 24.9 | 24.2 | 
COc1ccc(C=NNC(=O)COc2ccc(C=NNC(=O)C(C)c3ccc(CC(C)C)cc3)cc2)c(O)c1 (stereo not shown) [5m, N′-(4-(2-(2-(2-Hydroxy-4-methoxybenzylidene)hydrazinyl)-2-oxoethoxy)benzylidene)-2-(4-isobutylphenyl)propanehydrazide] | 142 | 138 | 34.5 | 134 | 128 | 150.5 ± 0.2 | 26.2 | 26.1 | 24.2 | 21.9 | 18.6 | 
COc1ccc(C=NNC(=O)COc2ccc(C=NNC(=O)C(C)c3ccc(CC(C)C)cc3)cc2)cc1O (stereo not shown) [5n, N′-(4-(2-(2-(3-Hydroxy-4-methoxybenzylidene)hydrazinyl)-2-oxoethoxy)benzylidene)-2-(4-isobutylphenyl)propanehydrazide] | 165 | 85.3 | 61.1 | 42.7 | 33.2 | 40.18 ± 0.07 | 38.1 | 28 | 24.8 | 16.9 | 12.6 | 
CCN(CC)c1ccc(C=NNC(=O)COc2ccc(C=NNC(=O)C(C)c3ccc(CC(C)C)cc3)cc2)cc1 (stereo not shown) [5o, N′-(4-(2-(2-(4-(Diethylamino)benzylidene)hydrazinyl)-2-oxoethoxy)benzylidene)-2-(4-isobutylphenyl)propanehydrazide] | 146 | 122 | 121 | 119 | 107 | 119.7 ± 0.25 | 49 | 42.9 | 37.7 | 35.8 | 35.2 | 
COc1cccc(C=NNC(=O)COc2ccc(C=NNC(=O)C(C)c3ccc(CC(C)C)cc3)cc2)c1 (stereo not shown) [5p, 2-(4-Isobutylphenyl)-N′-(4-(2-(2-(3-methoxybenzylidene)hydrazinyl)-2-oxoethoxy)benzylidene)propanehydrazide] | 151 | 122 | 93.7 | 93.7 | 93.5 | 90.68 ± 0.13 | 49.9 | 49.4 | 49.2 | 48.1 | 39.3 | 
CC(C)Cc1ccc(C(C)C(=O)NN=Cc2ccc(OCC(=O)NN=Cc3ccc(F)cc3)cc2)cc1 (stereo not shown) [5q, N′-(4-(2-(2-(4-Fluorobenzylidene)hydrazinyl)-2-oxoethoxy)benzylidene)-2-(4-isobutylphenyl)propanehydrazide] | 183 | 84 | 81.7 | 48.5 | 40.5 | 46 ± 0.08 | 27.5 | 25.4 | 19.9 | 19.7 | 17.8 | 
CC(C)Cc1ccc(C(C)C(=O)NN=Cc2ccc(OCC(=O)NN=Cc3ccccc3O)cc2)cc1 (stereo not shown) [5r, N′-(4-(2-(2-(2-Hydroxybenzylidene)hydrazinyl)-2-oxoethoxy)benzylidene)-2-(4-isobutylphenyl)propanehydrazide] | 109 | 81.4 | 72.8 | 45.5 | 40.6 | 43.66 ± 0.04 | 39 | 33.6 | 32 | 26.1 | 25.1 | 
CC(C)Cc1ccc(C(C)C(=O)NN=Cc2ccc(OCC(=O)NN=Cc3cccc4ccccc34)cc2)cc1 (stereo not shown) [5t, 2-(4-Isobutylphenyl)-N′-(4-(2-(2-(naphthalen-1-ylmethylene)hydrazinyl)-2-oxoethoxy)benzylidene)propanehydrazide] | 179 | 169 | 155 | 146 | 140 | 86.74 ± 0.26 | 68.7 | 58.9 | 51 | 47.3 | 43 | 
CC(C)Cc1ccc(C(C)C(=O)NN=Cc2ccc(OCC(=O)NN)cc2)cc1 (stereo not shown) [compound 4, N′-(4-(2-Hydrazinyl-2-oxoethoxy)benzylidene)-2-(4-isobutylphenyl)propanehydrazide] | 72.5 | 47.9 | 41.6 | 41.3 | 33.7 | 59.9 ± 0.08 | 29.1 | 28.6 | 28.2 | 26.3 | 9.96 | 
